Our source for the inhibition values is ChEMBL document CHEMBL2157866, “Virtual screening and computational optimization for the discovery of covalent prolyl oligopeptidase inhibitors with activity in human cells” (J Med Chem, 2012).

Active and inactive are the calls of the source. No cut-off for these calls is given here.

Experiment [1] concerns the target Dipeptidyl peptidase 4 (Homo sapiens) (UniProt P27487). Briefly: Inhibition DPP4 in human LNZ308 cell extracts using Gly-Pro-AMC substrate at 100 uM incubated for 30 mins by fluorimetric assay. In short, it runs like this:
(§1)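 Cells grown to confluence in DMEM with 4.5 g/L glucose (10% FCS for HCEC, 5% FCS for glioblastoma lines), then lysed in PBS with 0.1% Triton X-100. Inhibitor (methanol stock diluted in water) preincubated 5–10 min at room temperature in duplicate wells. Gly-Pro-AMC added at 10 μM final; fluorescence increase (ex/em 360/460 nm) read for 30 min at 37 °C.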

Experiment [2] concerns the target Prolyl endopeptidase FAP (Homo sapiens) (UniProt Q12884). Briefly: Inhibition at human recombinant FAPalpha at 100 uM. Summed up:
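Recombinant human FAPα diluted in PBS with 1 mg/mL BSA. Setup as for cell extracts: inhibitor preincubated 5–10 min at room temperature, then Z-Gly-Pro-AMC at 10 μM final. AMC fluorescence (ex/em 360/460 nm) recorded for 30 min at 37 °C.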

For experiment [3], the target named is Dipeptidyl peptidase 4 (Homo sapiens) (UniProt P27487). Briefly: Inhibition DPP4 in human LN18 cell extracts using Gly-Pro-AMC substrate at 100 uM incubated for 30 mins by fluorimetric assay. Summed up: as §1
The target is the same in experiment [4]. Briefly: Inhibition DPP4 in human HCEC cell extracts using Gly-Pro-AMC substrate at 100 uM incubated for 30 mins by fluorimetric assay. In short, it runs like this: as §1
The target is the same in experiment [5]. In words: Inhibition DPP4 in human LN229 cell extracts using Gly-Pro-AMC substrate at 100 uM incubated for 30 mins by fluorimetric assay. Summed up: as §1
Experiment [6] has as its target T1, Prolyl endopeptidase (Homo sapiens) (UniProt P48147).
T1 sequence (whole entry): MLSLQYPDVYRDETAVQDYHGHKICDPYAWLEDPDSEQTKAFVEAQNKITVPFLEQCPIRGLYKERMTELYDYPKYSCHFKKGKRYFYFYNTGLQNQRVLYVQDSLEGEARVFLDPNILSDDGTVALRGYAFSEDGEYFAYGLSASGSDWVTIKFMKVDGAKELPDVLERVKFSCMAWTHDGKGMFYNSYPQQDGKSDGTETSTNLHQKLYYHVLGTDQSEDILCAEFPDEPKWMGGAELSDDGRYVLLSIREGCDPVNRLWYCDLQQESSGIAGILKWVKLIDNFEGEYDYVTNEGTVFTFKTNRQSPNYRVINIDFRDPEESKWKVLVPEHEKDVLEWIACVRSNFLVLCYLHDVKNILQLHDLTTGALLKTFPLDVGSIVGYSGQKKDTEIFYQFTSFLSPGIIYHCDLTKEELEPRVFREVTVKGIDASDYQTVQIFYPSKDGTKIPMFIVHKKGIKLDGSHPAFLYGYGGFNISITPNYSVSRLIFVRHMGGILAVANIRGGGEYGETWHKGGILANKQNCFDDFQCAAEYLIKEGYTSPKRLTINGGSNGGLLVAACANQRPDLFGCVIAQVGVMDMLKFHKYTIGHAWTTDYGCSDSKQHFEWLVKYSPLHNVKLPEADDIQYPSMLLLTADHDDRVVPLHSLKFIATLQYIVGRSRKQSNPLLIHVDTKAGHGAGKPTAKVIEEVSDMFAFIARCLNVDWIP
Briefly: Inhibition of POP in intact human LN18 cells using Cbz-Gly-Pro-AMC substrate at 100 uM incubated for 30 mins by fluorimetric assay. The class given is cell-based. In short, it runs like this:
(§2)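 Intact confluent monolayers kept in PBS pH 7.2–7.4 without detergent, in duplicate wells. Inhibitor added 5–10 min at room temperature before Z-Gly-Pro-AMC at 10 μM final. Fluorescence increase (ex/em 360/460 nm) followed for 30 min at 37 °C. IC50 obtained by plotting residual activity against inhibitor concentration.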

Experiment [7] addresses T1, Prolyl endopeptidase (Homo sapiens). Briefly: Inhibition of POP in human LN229 cell extracts using Cbz-Gly-Pro-AMC substrate at 100 uM incubated for 30 mins by fluorimetric assay. Summed up: (§3)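 Confluent monolayers (DMEM, 4.5 g/L glucose; 10% FCS for HCEC, 5% FCS for LN18/LN229/LNZ308) lysed in PBS containing 0.1% Triton X-100. Inhibitor preincubated 5–10 min at room temperature in duplicate wells. Z-Gly-Pro-AMC added at 10 μM final; fluorescence (ex/em 360/460 nm) recorded over 30 min at 37 °C. IC50 taken from residual activity plotted against decreasing inhibitor concentrations.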

Experiment [8] has the same target. Briefly: Inhibition of POP in intact human LN229 cells using Cbz-Gly-Pro-AMC substrate at 100 uM incubated for 30 mins by fluorimetric assay. The format is cell-based. Summed up: as §2
Experiment [9] shares this target. Briefly: Inhibition of POP in intact human LNZ308 cells using Cbz-Gly-Pro-AMC substrate at 100 uM incubated for 30 mins by fluorimetric assay. The format is cell-based. Summed up:
as §2

Experiment [10] has the same target. In words: Inhibition of POP in human HCEC cell extracts using Cbz-Gly-Pro-AMC substrate at 100 uM incubated for 30 mins by fluorimetric assay. Summed up: as §3
Experiment [11] has the same target. In words: Inhibition of POP in human LN18 cell extracts using Cbz-Gly-Pro-AMC substrate at 100 uM incubated for 30 mins by fluorimetric assay. In short, it runs like this: as §3
Experiment [12] shares this target. Briefly: Inhibition of POP in intact human HCEC cells using Cbz-Gly-Pro-AMC substrate at 100 uM incubated for 30 mins by fluorimetric assay. The format is cell-based. Summed up:
as §2

Experiment [13] shares this target. In words: Inhibition of POP in human LNZ308 cell extracts using Cbz-Gly-Pro-AMC substrate at 100 uM incubated for 30 mins by fluorimetric assay. Summed up: as §3

Sequence of Dipeptidyl peptidase 4 (Homo sapiens) (P27487 whole entry, looked up): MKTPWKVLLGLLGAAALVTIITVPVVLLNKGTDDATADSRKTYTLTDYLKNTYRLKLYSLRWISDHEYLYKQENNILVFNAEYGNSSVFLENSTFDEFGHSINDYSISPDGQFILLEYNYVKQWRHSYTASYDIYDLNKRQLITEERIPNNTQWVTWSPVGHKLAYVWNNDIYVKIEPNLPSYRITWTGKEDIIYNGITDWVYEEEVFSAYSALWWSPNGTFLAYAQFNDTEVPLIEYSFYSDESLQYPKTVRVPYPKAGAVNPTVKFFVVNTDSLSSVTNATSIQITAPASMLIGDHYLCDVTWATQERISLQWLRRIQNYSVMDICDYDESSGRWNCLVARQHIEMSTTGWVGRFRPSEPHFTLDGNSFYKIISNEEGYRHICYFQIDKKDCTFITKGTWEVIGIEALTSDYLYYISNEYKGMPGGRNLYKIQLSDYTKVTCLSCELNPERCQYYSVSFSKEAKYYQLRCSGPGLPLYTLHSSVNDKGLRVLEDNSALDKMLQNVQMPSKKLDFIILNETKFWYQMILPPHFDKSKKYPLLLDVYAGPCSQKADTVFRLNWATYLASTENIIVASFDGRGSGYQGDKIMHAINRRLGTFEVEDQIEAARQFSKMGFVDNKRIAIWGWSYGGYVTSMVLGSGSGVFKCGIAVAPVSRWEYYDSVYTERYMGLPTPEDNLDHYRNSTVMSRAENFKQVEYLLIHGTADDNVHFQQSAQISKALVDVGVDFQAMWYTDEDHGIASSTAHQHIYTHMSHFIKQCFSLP
Sequence of Prolyl endopeptidase FAP (Homo sapiens) (Q12884 whole entry): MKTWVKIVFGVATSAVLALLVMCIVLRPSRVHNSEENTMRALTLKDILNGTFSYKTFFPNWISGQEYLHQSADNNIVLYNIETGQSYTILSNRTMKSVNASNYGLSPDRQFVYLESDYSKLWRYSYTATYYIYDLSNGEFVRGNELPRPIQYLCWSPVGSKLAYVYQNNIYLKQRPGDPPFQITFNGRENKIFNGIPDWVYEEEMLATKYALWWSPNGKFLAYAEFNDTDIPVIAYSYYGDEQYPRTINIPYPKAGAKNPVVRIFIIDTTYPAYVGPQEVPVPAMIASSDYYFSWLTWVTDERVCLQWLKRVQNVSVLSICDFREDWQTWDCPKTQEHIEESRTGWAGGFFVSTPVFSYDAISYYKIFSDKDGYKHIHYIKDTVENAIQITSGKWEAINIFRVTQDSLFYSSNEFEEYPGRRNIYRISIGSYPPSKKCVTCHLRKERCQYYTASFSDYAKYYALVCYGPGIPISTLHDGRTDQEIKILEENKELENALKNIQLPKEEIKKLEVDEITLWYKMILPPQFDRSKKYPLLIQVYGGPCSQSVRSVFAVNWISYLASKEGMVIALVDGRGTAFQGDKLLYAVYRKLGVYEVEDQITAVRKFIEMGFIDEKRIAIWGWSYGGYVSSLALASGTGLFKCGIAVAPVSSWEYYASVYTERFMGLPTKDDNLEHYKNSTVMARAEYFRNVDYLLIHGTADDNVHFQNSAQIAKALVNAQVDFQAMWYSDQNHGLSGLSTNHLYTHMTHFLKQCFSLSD

Consider `N#C[C@@H]1CCCN1C(=O)c1cccc2c1C(=O)N(Cc1ccccc1)C2`, for which the inhibition result in [1], in experiment [3], in [4] and in experiment [5] was “inactive” in each case. Further, the inhibition in [2] worked out at 28%.

As to `O=C(NCc1ccccc1)c1ccccc1C(=O)N1CCCCC1`, the inhibition result in experiment [6], in [1], in [8], in experiment [9], in [3] and in [12] was “inactive” each time. In addition, the inhibition result in experiment [4] and in experiment [5] was “inactive” in each case. For the same compound, the inhibition in experiment [7], in [10], in experiment [11] and in experiment [13] was more than 50% in each case.

Consider `O=C(NCc1ccccc1)c1ccccc1C(=O)N1CCCC1`, for which the inhibition in experiment [6], in experiment [8], in experiment [9] and in experiment [12] was more than 50% each time. The inhibition entry in experiment [1], in [3], in experiment [4] and in [5] was “inactive” each time.

For the compound `O=C(c1cccc2c1C(=O)N(Cc1ccccc1)C2)N1CCCC1`, the inhibition entry in [1], in experiment [3], in experiment [4] and in experiment [5] was “inactive” in each case. Moreover, the inhibition in [2] came to 11%.

As to `N#C[C@@H]1CCCN1C(=O)c1ccccc1C(=O)NCc1ccccc1`, the inhibition result in [1], in [3], in [4] and in experiment [5] was “inactive” throughout. In addition, the inhibition in experiment [2] worked out at 34%.
